From ChEMBL document CHEMBL3877283, “Antitubercular activity of 1,2,3-triazolyl fatty acid derivatives” (Eur J Med Chem, 2017)
≈ marks a conversion by molar mass, not a printed value.

Tests used:
[1] = Therapeutic index, ratio of IC50 for cytotoxicity against African green monkey Vero cells to MIC for antimycobacterial activity against Mycobacterium tuberculosis H37Rv; format: cell-based; details: read-out: TI
In short: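 Vero cells were seeded at 25,000/well, grown 24 h, then exposed to compound for 48 h, with a maximum of 4.75 μg/mL and DMSO as vehicle. Viability was read by neutral red uptake. IC50 came from log plots of growth inhibition versus concentration. The index is cytotoxic IC50 divided by MIC against H37Rv from the MTT microdilution assay.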

[2] = test system: Mycobacterium tuberculosis; experiment: Antimycobacterial activity against Mycobacterium tuberculosis H37Rv measured after 5 days by MTT dye based two-fold microdilution method; format: functional; details: 120 h
In short: (§1)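 Two-fold serial dilution in 96-well plates in Middlebrook 7H9 with 10% ADS and 1% glycerol (7H9-ADS-G). DMSO stocks were diluted to a top concentration of 100 μg/mL and down to 0.8 μg/mL, run in duplicate. Wells received mid-log bacilli in 7H9-ADS-G, incubated 5 days at 37 °C, then MTT for 24 h. MIC is the lowest concentration blocking yellow-to-purple change. Rifampicin was the control.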

[3] = Cytotoxicity against African green monkey Vero cells measured after 48 hrs by neutral red assay; format: toxicity, cell-based; details: African green monkey (Chlorocebus sabaeus)
In short: (§2)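 Vero (African green monkey kidney) cells were seeded at 25,000 cells/well and grown 24 h. Compounds were then added, with DMSO as vehicle control and doxorubicin as positive control, and incubated 48 h. Viable cells were counted by neutral red uptake. Highest concentration tested was 4.75 μg/mL. IC50 was read from logarithmic plots of growth inhibition versus concentration.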

[4] = test system: Mycobacterium tuberculosis; experiment: Inhibition of Mycobacterium tuberculosis InhA assessed as remaining activity at 20 uM using trans-2-dodecenoyl-coenzyme A as substrate relative to control
In short: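 Wild-type InhA (100 nM) started the reaction with 25 μM trans-2-dodecenoyl-CoA, 250 μM NADH and 20 μM inhibitor in 30 mM PIPES, 150 mM NaCl, pH 6.8. Initial velocity was compared with an inhibitor-free control; remaining activity is vi/v0.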

[5] = Cytotoxicity against African green monkey Vero cells at 4.75 ug/ml measured after 48 hrs by neutral red assay; format: toxicity, cell-based; details: chlorocebus sabaeus; in short: as §2
[6] = test system: Mycobacterium tuberculosis; experiment: Antimycobacterial activity against Mycobacterium tuberculosis H37Rv ATCC 27294 measured after 10 days by broth dilution method; format: functional; details: H37Rv ATCC 27294, 240 h
[7] = Inhibition of Staphylococcus aureus FabI using t-o-NAC-thioester as substrate by spectrophometric method
[8] = test system: Mycobacterium tuberculosis; experiment: Antimycobacterial activity against Mycobacterium tuberculosis isolate 304 measured after 5 days by MTT dye based two-fold microdilution method; format: functional; details: isolate 304, 120 h; in short: as §1
[9] = test system: Mycobacterium tuberculosis; experiment: Antimycobacterial activity against Mycobacterium tuberculosis isolate 51 measured after 5 days by MTT dye based two-fold microdilution method; format: functional; details: isolate 51, 120 h; in short: as §1
[10] = test system: Mycobacterium tuberculosis; experiment: Antimycobacterial activity against Mycobacterium tuberculosis isolate 598 measured after 5 days by MTT dye based two-fold microdilution method; format: functional; details: isolate 598, 120 h; in short: as §1
[11] = test system: Mycobacterium tuberculosis; experiment: Antimycobacterial activity against Mycobacterium tuberculosis isolate 164 measured after 5 days by MTT dye based two-fold microdilution method; format: functional; details: isolate 164, 120 h; in short: as §1

Compound	MIC [2]	Activity [5]	other results
CCCCCCCCCCc1cn(CC(=O)OCC)nn1	1.7 µM (≈ 0.502 µg/mL)		selectivity ratio [1]: > 10; IC50 at 48 h [3]: > 16.1 µM; Activity [4]: 99.3%
CCCc1cn(CC(=O)OCC)nn1	505 µM (≈ 99.6 µg/mL)	Non-Toxic	Activity [4]: 69%
CCCCCc1cn(CC(=O)OCC)nn1	111 µM (≈ 25 µg/mL)	Non-Toxic	Activity [4]: 73.2%
COc1cccc2c1C(=O)c1c(O)c3c(c(O)c1C2=O)C[C@@](O)(C(=O)CO)C[C@@H]3O[C@H]1C[C@H](N)[C@H](O)[C@H](C)O1 [DOXORUBICIN]			IC50 at 48 h [3]: 14 µM
CCCCCc1cn(CCCC(=O)OCC)nn1	12 µM (≈ 3.04 µg/mL)	Non-Toxic	
CCCCCCCCCCCCCCO [MYRISTYL ALCOHOL]			MIC [6]: 5 µg/mL
CCCCC/C=C\C/C=C\CCCCCCCC(=O)O [LINOLEIC ACID]			IC50 [7]: 40 µM
CCCCCCCCn1cc(C(=O)O)nn1	14 µM (≈ 3.15 µg/mL)	Non-Toxic	
CCCc1cn(CCCCCC(=O)OCC)nn1	394 µM (≈ 99.8 µg/mL)	Non-Toxic	
CCCCCCCCCCO [DECANOL]			MIC [6]: 800 µM
CCCCCCCCCCn1cc(C(=O)OC)nn1	23 µM (≈ 6.15 µg/mL)	Non-Toxic	
CCCCCc1cn(CCCCC(=O)OCC)nn1	23 µM (≈ 6.15 µg/mL)	Non-Toxic	
CCCCCCCCn1cc(CO)nn1	473 µM (≈ 99.9 µg/mL)	Non-Toxic	
CCCCCCCCc1cn(CCCCCC(=O)OCC)nn1	309 µM (≈ 100 µg/mL)	Non-Toxic	
CCCCCCCC/C=C\CCCCCCCC(=O)O [OLEIC ACID]			IC50 [7]: 40 µM
CCCCCCCCCCn1cc(C(=O)O)nn1	20 µM (≈ 5.07 µg/mL)	Non-Toxic	
CCCCCCCCCCCCO [DODECANOL]			MIC [6]: 5 µg/mL
CCCCCc1cn(CCCCCC(=O)OCC)nn1	22 µM (≈ 6.19 µg/mL)	Non-Toxic	
CCCCCCCCCCCCCn1cc(C(=O)OC)nn1	323 µM (≈ 100 µg/mL)	Non-Toxic	

Compound	MIC [2]	Activity [5]	other results
CCCCCC/C=C\CCCCCCCC(=O)O [PALMITOLEIC ACID]			IC50 [7]: 40 µM
CC/C=C\C/C=C\C/C=C\CCCCCCCC(=O)O [LINOLENIC ACID]			IC50 [7]: 40 µM
CCCCCCCCn1cc(C(=O)OC)nn1	52 µM (≈ 12.4 µg/mL)	Non-Toxic	
CCCCC/C=C\C/C=C\C/C=C\C/C=C\CCCC(=O)O [ARACHIDONIC ACID]			IC50 [7]: 40 µM
CCCCCCCCc1cn(CCCC(=O)OCC)nn1	21 µM (≈ 6.2 µg/mL)	Non-Toxic	
CCCCCCCCCCc1cn(CCCC(=O)OCC)nn1	309 µM (≈ 100 µg/mL)	Non-Toxic	
CCCCCCCCCCc1cnnn1CC(=O)OCC	84 µM (≈ 24.8 µg/mL)	Non-Toxic	
CCCCCCCCCCCCCCCc1cn(CC(=O)OCC)nn1	17 µM (≈ 6.21 µg/mL)	Non-Toxic	
CCCCCCCCc1cn(CCCCC(=O)OCC)nn1	40 µM (≈ 12.4 µg/mL)	Non-Toxic	
CCCCCCCCCCn1cc(CO)nn1	209 µM (≈ 50 µg/mL)	Non-Toxic	
CCCCCCCCCCCCCCCCO [CETYL ALCOHOL]			MIC [6]: 5 µg/mL
CCCCCCCCc1cnnn1CC(=O)OCC	93 µM (≈ 24.9 µg/mL)	Non-Toxic	
CCCCCCCCCCc1cn(CCC(=O)OCC)nn1	20 µM (≈ 6.19 µg/mL)	Non-Toxic	
CCCCCCCCCCc1cn(CCCCC(=O)OCC)nn1	37 µM (≈ 12.5 µg/mL)	Non-Toxic	
CCCCCCCCc1cn(CC(=O)OCC)nn1	1.9 µM (≈ 0.508 µg/mL)		MIC [8]: 1.9 µM (≈ 0.508 µg/mL); selectivity ratio [1]: > 10; MIC [9]: 0.45 µM (≈ 0.12 µg/mL); IC50 at 48 h [3]: > 17.8 µM; MIC [10]: 1.9 µM (≈ 0.508 µg/mL); MIC [11]: 1.9 µM (≈ 0.508 µg/mL); Activity [4]: 90.1%
CCCCCCCCc1cn(CCC(=O)OCC)nn1	22 µM (≈ 6.19 µg/mL)	Non-Toxic	
CCCCCCCCCCCCCc1cn(CC(=O)OCC)nn1	296 µM (≈ 99.9 µg/mL)	Non-Toxic	
CCCCCCCCCCCCCn1cc(CO)nn1	44 µM (≈ 12.4 µg/mL)	Non-Toxic	
